Shown are actives, neighbours in structure and some others; about 6.4% of the full set was active somewhere.
HUVEC inhibit – human endothelial cell proliferation inhibition; actives 1.1% (n = 86,000); viability, % at 10 µM (by protocol); HUVEC proliferation, CellTiter-Glo luminescence, 72 h; hits give low values;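 active means viability at or below 30%; inactive means viability above 30%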;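 further: 100% = median luminescence of DMSO-only cell control wells on each plate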
H69AR growth 86K – blocks growth of human H69AR lung tumor cells; AID 598; H69AR lung tumor viability, ATP luminescence, 72 h; hits give low values; viability, % at 10 µM; actives 6% (n = 85,000);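 active means viability at or below 40%; inactive means viability above 40%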;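 further: multidrug resistant small cell line overexpressing MRP-1 efflux transporter; 100% = mean luminescence of untreated control wells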
Ecoli tolC – blocks growth of E. coli BW25113 tolC mutant; OD615; growth inhibition, % at 10 µM (by protocol); actives 2.2% (n = 65,000);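 active means growth inhibition at or above a cutoff equal to the mean over every tested compound plus 3 SD, cut at about 60% in these data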;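 further: growth measured after 20 h incubation at 37 °C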
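Assay system: tolC-deleted E. coli BW25113. Medium: kanamycin-containing LB broth (50 µg/mL). Dosing: 10 µM final, single dose. Timing: bacterial growth with compound for 20 h at 37 °C. Detection: A615 absorbance measurement. Read-out basis: growth inhibition in percent.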
Ecoli WT expand – blocks growth of wild type E. coli BW25113 | OD600 absorbance | growth inhibition, % at 100 µM | actives 0.15% (n = 98,000);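 active means growth inhibition above about 50% at one test dose, limit read from the data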;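 further: growth measured after 20 h incubation at 37 °C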
Fibroblast inh – blocks proliferation of human lung fibroblasts; LL 47 human lung fibroblast viability, ATP luminescence; hits give low values; viability, % at 10 µM; actives 1.1% (n = 85,000);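 active means viability at or below 50% in the single dose screen; inactive means viability above 50%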;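 further: compound exposure lasted 72 h before the ATP readout; 100% = median luminescence of untreated cell-only wells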
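Material: human LL 47 lung fibroblast cells; quantity: 1,150 cells/well; medium: IMEM plus 15% FBS; doses: 0.1% DMSO in all compound wells; timing: overnight attachment after seeding, then 72 h compound exposure at 37 °C; detection: CellTiter-Glo luminescence; measure: % viability of median cell-only signal; controls: cell-only wells, no compound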
Jurkat tox 60K – cytotoxic compounds reducing Jurkat cell viability | actives 1.2% (n = 56,000) | Jurkat E6.1 viability, ATP luminescence, 48 h | inhibition, % at 4 µM;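 active means inhibition above the mean inhibition of all tested compounds plus 3 SD, cut at about 28% in these data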
An asterisk follows results filed as active.

For Clc1ccc(CSC(Cn2ccnc2)c2ccc(Cl)cc2Cl)cc1 (centres undefined) the results were HUVEC inhibit 66, H69AR growth 86K 9.2*, Ecoli tolC 10 and Fibroblast inh 85.
Screening CCC1=C(C)C(N2CCOCC2)=NP(N2CCOCC2)(N2CCOCC2)=N1 returned HUVEC inhibit 98, H69AR growth 86K 95, Ecoli tolC -9, Ecoli WT expand -9 and Fibroblast inh 97.
`CCCNC(=O)c1c(N)n(Cc2ccco2)c2nc3ccccc3nc12` gave HUVEC inhibit 65, H69AR growth 86K 26*, Ecoli WT expand -11 and Fibroblast inh 92.
Clc1ccc(COC(Cn2ccnc2)c2ccc(Cl)cc2Cl)cc1 (centres undefined) was read as HUVEC inhibit 9.2*, H69AR growth 86K 26*, Ecoli tolC 100* and Fibroblast inh 78.
For CCCCN1C(=O)NC(=O)C2(Cc3c(nc4c(C)cccn4c3=O)N3CCc4ccccc4C32)C1=O (centres undefined) the results were HUVEC inhibit 58, H69AR growth 86K 101, Ecoli tolC 98*, Ecoli WT expand -7, Fibroblast inh 90 and Jurkat tox 60K 3.
`N#CC1=C(N)Oc2c(c(=O)oc3ccccc23)C1c1cccnc1` (centres undefined) gave HUVEC inhibit 90, H69AR growth 86K 92, Ecoli tolC 1, Ecoli WT expand 6 and Fibroblast inh 97.
For CCCCCCn1c(O)c(C=NC2CCCCC2N)c(=O)[nH]c1=O (centres undefined) the results were HUVEC inhibit 5.0*, H69AR growth 86K 29*, Ecoli tolC -14, Ecoli WT expand -5, Fibroblast inh 81 and Jurkat tox 60K -6.
COC(=O)C1CN(C#N)N(c2ccc(Cl)cc2)C12c1ccccc1-c1ccccc12 (centres undefined) was read as HUVEC inhibit 2.4*, H69AR growth 86K 2.3* and Fibroblast inh 2.1*.
Screening Nc1c(C(=O)NCc2ccco2)c2nc3ccccc3nc2n1CCN1CCCCC1 returned HUVEC inhibit 19*, H69AR growth 86K 1.2*, Ecoli tolC 6, Ecoli WT expand 10 and Fibroblast inh 60.
Screening COCCOC(=O)c1c(N)n(Cc2ccco2)c2nc3ccccc3nc12 returned HUVEC inhibit 93, H69AR growth 86K 50, Ecoli tolC 13 and Fibroblast inh 100.
COc1ccc(C(CC(=O)N2CCC3(CC2)OCCO3)NS(=O)(=O)c2ccc(OC)cc2)cc1 (centres undefined) was read as HUVEC inhibit 85, H69AR growth 86K 92, Ecoli tolC -2, Ecoli WT expand 6, Fibroblast inh 89 and Jurkat tox 60K -6.
Cc1ccc(C2C(S(C)(=O)=O)=C(O)C(=O)N2c2ccccc2)cc1 (centres undefined) (tested in a mixture with another compound) was read as HUVEC inhibit 99, H69AR growth 86K 100, Ecoli tolC 75*, Ecoli WT expand 4, Fibroblast inh 103 and Jurkat tox 60K 0.
Screening CC(C)CNC(=O)c1c(N)n(Cc2ccco2)c2nc3ccccc3nc12 returned HUVEC inhibit 66, H69AR growth 86K 34*, Ecoli WT expand -10 and Fibroblast inh 76.
`CCC(CC)C1C(C#N)=C(N)Oc2c1c(=O)oc1ccccc21` (centres undefined) gave HUVEC inhibit 87, H69AR growth 86K 37* and Fibroblast inh 88.
Screening c1ccc(Cn2ccnc2)cc1 returned HUVEC inhibit 94, H69AR growth 86K 92, Ecoli tolC 3 and Fibroblast inh 101.
Screening CC(=NCCC1=CCCCC1)c1c(O)n(C)c(=O)n(C)c1=O returned HUVEC inhibit 86, Ecoli tolC 3, Ecoli WT expand 0, Fibroblast inh 87 and Jurkat tox 60K -1.
Screening Cc1nn(-c2ccccc2)c(Cl)c1C1C(C#N)=C(N)Oc2c1c(=O)oc1ccccc21 (centres undefined) returned HUVEC inhibit 89, H69AR growth 86K 86, Ecoli tolC 68*, Ecoli WT expand -19, Fibroblast inh 89 and Jurkat tox 60K -3.
O=C1NC(=O)C(=Cc2cn(CCOc3ccc4c(c3)OCO4)c3ccccc23)C(=O)N1 was read as HUVEC inhibit 53, H69AR growth 86K 78, Ecoli WT expand -10 and Fibroblast inh 48*.

Screening data as filed in PubChem.
